Tested on: Fibroblast
Experiment: Multiplex assay against human fibroblast
Type: toxicity, cell-based
Method in brief: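 Phenotypes for tubulin, mitochondrial mass and membrane permeability are expressed as per cents of healthy-nucleus cells. Cells were stained live at seeding with Hoechst33342, BioTracker Green Microtubule Cytoskeleton Dye, MitoTracker Red and Annexin V Alexa Fluor 680, then imaged after compound addition on a CQ1 microscope at 37°C and 5% CO2. Machine-learning gating in CellPathfinder separated Hoechst high-intensity objects from normal cells, divided normal cells by nuclear state (healthy, pyknosed, fragmented) and divided pyknosed cells into mitotic or apoptotic.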

[1] = 12 h, 1 µM, compound concentration 1 uM, replicate 1
[2] = 12 h, 1 µM, compound concentration 1 uM, replicate 2
[3] = 12 h, 10 µM, compound concentration 10 uM, replicate 1
[4] = 12 h, 10 µM, compound concentration 10 uM, replicate 2
[5] = 24 h, 1 µM, compound concentration 1 uM, replicate 1
[6] = 24 h, 1 µM, compound concentration 1 uM, replicate 2
[7] = 24 h, 10 µM, compound concentration 10 uM, replicate 1
[8] = 24 h, 10 µM, compound concentration 10 uM, replicate 2

COc1cccc2cc(-c3nc([C@H]4CC[C@H](C(=O)O)CC4)n4ncnc(N)c34)[nH]c12 [OSI-027]
Population Apoptotic (%) [1]: 58% | Population Fragmented Nuclei (%) [1]: 47% | Population Healthy Nuclei (%) [1]: 40% | Population Hoechst High Intensity Objects (%) [1]: 28% | Population Membrane Permeable-Phenotype (%) [1]: 5% | Population Mitochondria Different-Phenotype (%) [1]: 0% | Population Mitotic Cells (%) [1]: 41% | Population Normal (%) [1]: 71% | Population Pyknosed Nuclei (%) [1]: 11% | Population Tubulin-Different-Phenotype (%) [1]: 7% | Total Cell Count [1]: 382 | Population Apoptotic (%) [2]: 57% | Population Fragmented Nuclei (%) [2]: 68% | Population Healthy Nuclei (%) [2]: 22% | Population Hoechst High Intensity Objects (%) [2]: 26% | Population Membrane Permeable-Phenotype (%) [2]: 25% | Population Mitochondria Different-Phenotype (%) [2]: 18% | Population Mitotic Cells (%) [2]: 42% | Population Normal (%) [2]: 73% | Population Pyknosed Nuclei (%) [2]: 9% | Population Tubulin-Different-Phenotype (%) [2]: 31% | Total Cell Count [2]: 98 | Population Apoptotic (%) [3]: 72% | Population Fragmented Nuclei (%) [3]: 28% | Population Healthy Nuclei (%) [3]: 56% | Population Hoechst High Intensity Objects (%) [3]: 12% | Population Membrane Permeable-Phenotype (%) [3]: 2% | Population Mitochondria Different-Phenotype (%) [3]: 2% | Population Mitotic Cells (%) [3]: 27% | Population Normal (%) [3]: 87% | Population Pyknosed Nuclei (%) [3]: 14% | Population Tubulin-Different-Phenotype (%) [3]: 0% | Total Cell Count [3]: 281 | Population Apoptotic (%) [4]: 20% | Population Fragmented Nuclei (%) [4]: 65% | Population Healthy Nuclei (%) [4]: 26% | Population Hoechst High Intensity Objects (%) [4]: 31% | Population Membrane Permeable-Phenotype (%) [4]: 18% | Population Mitochondria Different-Phenotype (%) [4]: 12% | Population Mitotic Cells (%) [4]: 80% | Population Normal (%) [4]: 68% | Population Pyknosed Nuclei (%) [4]: 8% | Population Tubulin-Different-Phenotype (%) [4]: 6% | Total Cell Count [4]: 88 | Population Apoptotic (%) [5]: 53% | Population Fragmented Nuclei (%) [5]: 36% | Population Healthy Nuclei (%) [5]: 50% | Population Hoechst High Intensity Objects (%) [5]: 33% | Population Membrane Permeable-Phenotype (%) [5]: 7% | Population Mitochondria Different-Phenotype (%) [5]: 1% | Population Mitotic Cells (%) [5]: 46% | Population Normal (%) [5]: 66% | Population Pyknosed Nuclei (%) [5]: 12% | Population Tubulin-Different-Phenotype (%) [5]: 5% | Total Cell Count [5]: 302 | Population Apoptotic (%) [6]: 16% | Population Fragmented Nuclei (%) [6]: 68% | Population Healthy Nuclei (%) [6]: 22% | Population Hoechst High Intensity Objects (%) [6]: 34% | Population Membrane Permeable-Phenotype (%) [6]: 6% | Population Mitochondria Different-Phenotype (%) [6]: 13% | Population Mitotic Cells (%) [6]: 83% | Population Normal (%) [6]: 65% | Population Pyknosed Nuclei (%) [6]: 8% | Population Tubulin-Different-Phenotype (%) [6]: 13% | Total Cell Count [6]: 103 | Population Apoptotic (%) [7]: 75% | Population Fragmented Nuclei (%) [7]: 23% | Population Healthy Nuclei (%) [7]: 64% | Population Hoechst High Intensity Objects (%) [7]: 17% | Population Membrane Permeable-Phenotype (%) [7]: 6% | Population Mitochondria Different-Phenotype (%) [7]: 0% | Population Mitotic Cells (%) [7]: 24% | Population Normal (%) [7]: 82% | Population Pyknosed Nuclei (%) [7]: 12% | Population Tubulin-Different-Phenotype (%) [7]: 0% | Total Cell Count [7]: 282 | Population Apoptotic (%) [8]: 33% | Population Fragmented Nuclei (%) [8]: 60% | Population Healthy Nuclei (%) [8]: 34% | Population Hoechst High Intensity Objects (%) [8]: 33% | Population Membrane Permeable-Phenotype (%) [8]: 17% | Population Mitochondria Different-Phenotype (%) [8]: 11% | Population Mitotic Cells (%) [8]: 66% | Population Normal (%) [8]: 66% | Population Pyknosed Nuclei (%) [8]: 6% | Population Tubulin-Different-Phenotype (%) [8]: 11% | Total Cell Count [8]: 75

Source: ChEMBL document CHEMBL4689842, “EUbOPEN Chemogenomics Library wave 1” (2021)
